Calls of active or inactive are those of the source. No cut-off for these calls is given here.
Assays:
HeLa [1] = test: Cytotoxicity against human HeLa cells assessed as reduction in cell viability using compound addition to cell culture cells in lag phase of growth and incubated for 48 hrs by MTT assay; type: functional, cell-based; details: Homo sapiens, HeLa, 48 h; read-out: IC50
HeLa [2] = test: Cytotoxicity against human HeLa cells assessed as reduction in cell viability using compound addition to cell culture cells in log phase of growth and incubated for 48 hrs by MTT assay; type: functional, cell-based; details: Homo sapiens, HeLa, 48 h; read-out: IC50
A549 [3] = test: Cytotoxicity against human A549 cells assessed as reduction in cell viability using compound addition to cell culture cells in lag phase of growth and incubated for 48 hrs by MTT assay; type: functional, cell-based; details: Homo sapiens, A549, 48 h; read-out: IC50
A549 [4] = test: Cytotoxicity against human A549 cells assessed as reduction in cell viability using compound addition to cell culture cells in log phase of growth and incubated for 48 hrs by MTT assay; type: functional, cell-based; details: Homo sapiens, A549, 48 h; read-out: IC50
MCF7 [5] = test: Cytotoxicity against human MCF7 cells assessed as reduction in cell viability using compound addition to cell culture cells in lag phase of growth and incubated for 48 hrs by MTT assay; type: functional, cell-based; details: Homo sapiens, MCF7, 48 h; read-out: IC50
MCF7 [6] = test: Cytotoxicity against human MCF7 cells assessed as reduction in cell viability using compound addition to cell culture cells in log phase of growth and incubated for 48 hrs by MTT assay; type: functional, cell-based; details: Homo sapiens, MCF7, 48 h; read-out: IC50
Vero [7] = test: Cytotoxicity against African green monkey Vero cells assessed as reduction in cell viability using compound addition to cell culture cells in lag phase of growth and incubated for 48 hrs by MTT assay; type: cell-based, Chlorocebus sabaeus; details: Chlorocebus sabaeus, Vero, 48 h; read-out: IC50
Vero [8] = test: Cytotoxicity against African green monkey Vero cells assessed as reduction in cell viability using compound addition to cell culture cells in log phase of growth and incubated for 48 hrs by MTT assay; type: cell-based, Chlorocebus sabaeus; details: Chlorocebus sabaeus, Vero, 48 h; read-out: IC50
MCF7 [9] = test: Ratio of IC50 for cytotoxicity against human MCF7 cells using compound addition to cell culture cells in lag phase of growth and incubated for 48 hrs by MTT assay to IC50 for cytotoxicity against human MCF7 cells using compound addition to cell culture cells in log phase of growth and incubated for 48 hrs by MTT assay; type: functional
HeLa [10] = test: Induction of apoptosis in human HeLa cells assessed as increase in caspase-3 activity by measuring pNA release level at 8 uM incubated for 4 hrs using c-DEVD-pNA substrate by colorimetric assay; type: functional
Summary of the method: (§1)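 HeLa cells in DMEM with 10% FBS were exposed for 4 h (fixed 24 or 32 level for 8 h). Staurosporine for 4 h served as the positive control. Cells were lysed at 4 °C for 10 min and centrifuged, and supernatant protein was measured by Bradford. Caspase-3 activity was read colorimetrically as nmol pNA/min/mL, with treated/untreated OD ratios. Values are means ± SD of three independent experiments in triplicate.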

HeLa [11] = test: Induction of apoptosis in human HeLa cells assessed as increase in caspase-3 activity by measuring pNA release level at 12 uM incubated for 4 hrs using c-DEVD-pNA substrate by colorimetric assay; type: functional; summary of the method: as §1
HeLa [12] = test: Induction of apoptosis in human HeLa cells assessed as increase in caspase-3 activity by measuring pNA release level at 16 uM incubated for 4 hrs using c-DEVD-pNA substrate by colorimetric assay; type: functional; summary of the method: as §1
HeLa [13] = test: Induction of apoptosis in human HeLa cells assessed as increase in caspase-3 activity by measuring pNA release level at 24 uM incubated for 4 hrs using c-DEVD-pNA substrate by colorimetric assay; type: functional; summary of the method: as §1
HeLa [14] = test: Induction of apoptosis in human HeLa cells assessed as increase in caspase-3 activity by measuring pNA release level at 32 uM incubated for 4 hrs using c-DEVD-pNA substrate by colorimetric assay; type: functional; summary of the method: as §1
HeLa [15] = test: Induction of apoptosis in human HeLa cells assessed as reduction in cellular adhesion at 32 uM incubated for 4 hrs by light microscopy
HeLa [16] = test: Induction of apoptosis in human HeLa cells assessed as reduction in cellular integrity at 32 uM incubated for 4 hrs by light microscopy
[17] = Selectivity index, ratio of IC50 for African green monkey Vero cells to IC50 for human HeLa cells; type: toxicity; details: Vero cells and HeLa cells, read-out: Ratio IC50
HeLa [18] = test: Induction of apoptosis in human HeLa cells assessed increase in DNA fragmentation at 16 uM incubated for 12 hrs by ethidium bromide staining based agarose gel electrophoresis; type: functional, cell-based
Summary of the method: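 HeLa cells were incubated with the compounds at varying concentrations for 12 or 24 h. Controls were DMSO (solvent) and staurosporine 2 µM (positive). Adherent and floating cells were pooled, centrifuged at 500 g and washed twice in cold PBS. Genomic DNA was extracted with a kit, run on 1.8% agarose, stained with ethidium bromide and viewed under UV.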

HeLa [19] = test: Induction of apoptosis in human HeLa cells assessed increase in apoptotic nuclei formation at 8 uM incubated for 12 hrs by Hoechst 33342 staining based fluorescence microscopy; type: functional
HeLa [20] = test: Induction of cell cycle arrest in human HeLa cells assessed increase in subG1 phase accumulation at 24 uM incubated for 12 hrs by 33342 propidium iodide based flow cytometry relative to untreated control; type: functional
HeLa [21] = test: Induction of cell cycle arrest in human HeLa cells assessed increase in subG1 phase accumulation at 24 uM incubated for 12 hrs by 33342 propidium iodide based flow cytometry relative to Withaferin A; type: functional
Summary of the method: (§2)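 HeLa cells (1–2 × 10^6 per well) were exposed for 12 h at 24 µM, or at 16 µM over a time course. Adherent and floating cells were pooled, washed in ice-cold PBS, and fixed/permeabilized overnight in ice-cold 70% ethanol. DNA was stained with propidium iodide and G1, G2/M and sub-G1 (hypoploid) fractions were read by flow cytometry. Results are from ≥3 independent experiments in triplicate.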

HeLa [22] = test: Induction of cell cycle arrest in human HeLa cells assessed increase in hypoploid phase accumulation at 24 uM incubated for 12 hrs by […] propidium iodide based flow cytometry relative to untreated control; type: functional
HeLa [23] = test: Induction of cell cycle arrest in human HeLa cells assessed increase in subG1 phase accumulation at 16 uM by 33342 propidium iodide based flow cytometry relative to untreated control; type: functional; details: TDE = time-dependent effect; summary of the method: as §2
HeLa [24] = test: Induction of cell cycle arrest in human HeLa cells assessed reduction in G2/M phase accumulation at 16 uM by 33342 propidium iodide based flow cytometry relative to untreated control; type: functional; details: TDE = time-dependent effect; summary of the method: as §2
HeLa [25] = test: Induction of cell cycle arrest in human HeLa cells assessed accumulation at G2/M phase at 16 uM incubated for 24 hrs by 33342 propidium iodide based flow cytometry relative to untreated control; type: functional; details: in the assay text read “accumulation at sub-G1 phase” for “accumulation at G2/M phase”; summary of the method: as §2
HeLa [26] = test: Induction of early apoptosis in human HeLa cells at 4 uM incubated for 1 hr by annexin V and propidium iodide staining based flow cytometry; type: functional, cell-based
HeLa [27] = test: Induction of late apoptosis in human HeLa cells at 8 uM incubated for 1 hr by annexin V and propidium iodide staining based flow cytometry; type: functional, cell-based
HeLa [28] = test: Induction of apoptosis in human HeLa cells assessed as increase in caspase-3 activity by measuring pNA release level at 24 uM incubated for 8 hrs using c-DEVD-pNA substrate by colorimetric assay; type: functional; summary of the method: as §1

CC1=C(COC(=O)c2ccccc2)C(=O)O[C@@H]([C@@H](C)[C@H]2CC[C@H]3[C@@H]4C[C@H]5O[C@]56C(=O)C=CC(=O)[C@]6(C)[C@H]4CC[C@]23C)C1
IC50 (HeLa [1]): 2.6 µM | IC50 (HeLa [2]): 1.9 µM | IC50 (A549 [3]): 3.2 µM | IC50 (A549 [4]): 2.3 µM | IC50 (MCF7 [5]): 5.4 µM | IC50 (MCF7 [6]): 1.1 µM | IC50 (Vero [7]): 3.1 µM | IC50 (Vero [8]): 0.7 µM | Ratio IC50 (MCF7 [9]): >3 | Activity (HeLa [10]): 0.65 nmol/min/mL | Activity (HeLa [11]): 0.4 nmol/min/mL | Activity (HeLa [12]): 0.67 nmol/min/mL | Activity (HeLa [13]): 1.05 nmol/min/mL | Activity (HeLa [14]): 0.61 nmol/min/mL | Activity (HeLa [15]): Active | Activity (HeLa [16]): Active

CC1=C(COC(=O)c2ccccc2)C(=O)O[C@@H]([C@@H](C)[C@H]2CC[C@H]3[C@@H]4C[C@H]5O[C@]56[C@@H](O)C=CC(=O)[C@]6(C)[C@H]4CC[C@]23C)C1
IC50 (HeLa [1]): 0.8 µM | IC50 (HeLa [2]): 1.6 µM | IC50 (A549 [3]): 1 µM | IC50 (A549 [4]): 1.5 µM | IC50 (MCF7 [5]): 0.3 µM | IC50 (MCF7 [6]): 0.7 µM | IC50 (Vero [7]): 0.2 µM | IC50 (Vero [8]): 0.5 µM | selectivity ratio [17]: 2.5 | Activity (HeLa [18]): Active | Activity (HeLa [19]): 28% | fold change (FC) (HeLa [20]): 4 - 6 | fold change (FC) (HeLa [21]): 2 | Activity (HeLa [22]): 22.1% | Activity (HeLa [23]): Tde | Activity (HeLa [24]): Tde | Activity (HeLa [25]): 37.8% | Activity (HeLa [26]): Active | Activity (HeLa [27]): Active | Activity (HeLa [28]): 1.7 to 2 nmol/min/mL | Activity (HeLa [10]): 0.32 nmol/min/mL | Activity (HeLa [11]): 0.52 nmol/min/mL | Activity (HeLa [12]): 0.67 nmol/min/mL | Activity (HeLa [13]): 1.16 nmol/min/mL | Activity (HeLa [14]): 0.85 nmol/min/mL
